These results are taken from paper PMC9391279 (Cell chemical biology, 2022).

Assay [1] addresses BRD4(BD1). The following applies: read-out: KD,BD1, ref Faivre et al., 2020; cited from earlier work.
Assay [2] deals with BRD4(BD2). The following applies: read-out: KD,BD2, ref Faivre et al., 2020; cited from earlier work.
In assay [3] the target is Keap1-BTB domain (Homo sapiens, UniProt Q14145). The assay is described as follows: TR-FRET ligand displacement assay, Keap1-BTB domain. The assay is classed as binding. A general note: Time-resolved FRET reads energy transfer from a long-lived donor to a nearby acceptor.
Keap1-BTB domain, sequence (Q14145 whole entry, the tested form may be a part): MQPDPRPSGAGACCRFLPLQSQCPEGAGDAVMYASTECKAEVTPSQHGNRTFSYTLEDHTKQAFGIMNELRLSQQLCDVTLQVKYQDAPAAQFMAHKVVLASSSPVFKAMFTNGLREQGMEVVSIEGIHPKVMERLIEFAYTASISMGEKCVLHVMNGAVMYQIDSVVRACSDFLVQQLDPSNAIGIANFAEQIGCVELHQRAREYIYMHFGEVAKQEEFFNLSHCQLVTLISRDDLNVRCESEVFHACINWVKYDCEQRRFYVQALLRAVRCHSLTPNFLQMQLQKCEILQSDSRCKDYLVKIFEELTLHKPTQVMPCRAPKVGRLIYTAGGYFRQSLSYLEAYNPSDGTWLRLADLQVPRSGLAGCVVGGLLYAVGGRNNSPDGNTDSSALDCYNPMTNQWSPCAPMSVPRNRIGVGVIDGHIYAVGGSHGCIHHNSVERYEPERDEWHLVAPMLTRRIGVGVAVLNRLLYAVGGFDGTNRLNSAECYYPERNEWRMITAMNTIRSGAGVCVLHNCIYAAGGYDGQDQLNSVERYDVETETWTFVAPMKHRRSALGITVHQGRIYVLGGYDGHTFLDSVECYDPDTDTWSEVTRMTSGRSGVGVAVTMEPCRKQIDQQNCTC
Assay [4] concerns the target T1, BRD4 in MDA-MB-231 cells (Homo sapiens, UniProt O60885). The assay is described as follows: BRD4 degradation rescue experiments, MDA-MB-231. The format is cell-based, H. sapiens. The conditions noted are these: for Rescue of CS-JQ1-induced BRD4 degradation by co-treatment: MDA-MB-231, co-treatment with CS-JQ1, 5 h; for Rescue of dBET6-induced BRD4 degradation by co-treatment: MDA-MB-231, co-treatment with dBET6, 5 h.

In assay [5] the target is T2, BRD4 in MCF7 cells (Homo sapiens, UniProt O60885). As to the kind of experiment: BRD4 degradation rescue experiments, MCF7. The format is cell-based, H. sapiens. The conditions noted are these: for Rescue of CS-JQ1-induced BRD4 degradation by co-treatment: MCF7, co-treatment with CS-JQ1, 5 h; for Rescue of dBET6-induced BRD4 degradation by co-treatment: MCF7, co-treatment with dBET6, 5 h.

For assay [6], the system named is BRD4. The assay is described as follows: TR-FRET ligand displacement assays with recombinant BRD4. The format is binding, human. The following applies: Figure 4B. The method in brief: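 Tracer displacement of JQ1-FITC (20 nM) from 4 nM GST-BRD4(BD1) or GST-BRD4(BD2) with 4 nM CoraFluor-1 anti-GST VHH, in HEPES/NaCl/BSA/Tween buffer, pH 7.5. Endogenous BRD4 was tested in clarified MCF7 lysate at 0.8 mg/mL total protein. Floor was a 10 μM reference inhibitor; ceiling was no inhibitor. Four-parameter IC50 fits were converted to KD,app by Cheng-Prusoff using tracer KD,app.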

Assay [7] has as its target T1, BRD4 in MDA-MB-231 cells. As to the kind of experiment: BRD4 ubiquitination by immunoprecipitation / Western blot. The format is cell-based, H. sapiens. The following applies: MDA-MB-231, 5 h.
Assay [8] deals with T2, BRD4 in MCF7 cells. As to the kind of experiment: TR-FRET BRD4 quantification, 24-well plate format, MCF7. The format is cell-based, H. sapiens. The following applies: MCF7, 5 h treatment, 1 h washout.
The target of assay [9] is T1, BRD4 in MDA-MB-231 cells. The assay is described as follows: TR-FRET BRD4 quantification, 96-well plate format. The assay is classed as cell-based, H. sapiens. The following applies: MDA-MB-231, 30 min to 10 h, 96-well no wash-out.
Assay [10] has as its system full-length Keap1 and individual BRD4 bromodomains. The format is biochemical. The following applies: BRD4(BD1) or BRD4(BD2).
Assay [11] has as its target T1, BRD4 in MDA-MB-231 cells. As to the kind of experiment: TR-FRET BRD4 quantification, 24-well plate format, MDA-MB-231. The assay is classed as cell-based, H. sapiens. The conditions noted are these: MDA-MB-231, 5 h treatment, 1 h washout.
The target in assay [12] is Keap1-Kelch domain (Homo sapiens, UniProt Q14145). The assay is described as follows: TR-FRET ligand displacement assay, Keap1-Kelch domain. The format is binding.
Keap1-Kelch domain, sequence (Q14145 whole entry, the tested form may be a part): as above

What is called Kd is the constant that tells how readily two partners part at equilibrium. Consider `CCS(=O)(=O)Nc1ccc(Oc2ccc(F)cc2F)c(-c2cn(C)c(=O)c3[nH]ccc23)c1` [ABBV-075, ABBV-075 (Mivebresib)], for which the values for the dissociation constant (Kd) in assay [1] and in assay [2] were 13.8 nM and 2.5 nM, respectively.
As to `COC(=O)[C@]12CCC(C)(C)C[C@H]1[C@H]1C(=O)C=C3[C@@]4(C)C=C(C#N)C(=O)C(C)(C)[C@@H]4CC[C@@]3(C)[C@]1(C)CC2` [CDDO-Me, bardoxolone methyl], in assay [3], binding was characterised by a dissociation constant (Kd) of 24 nM. Besides, the “Rescue of CS-JQ1-induced BRD4 degradation by co-treatment” value in assay [4] is given as “not altered”.
In the case of `CC1=C(O)C(=O)C=C2C1=CC=C1[C@@]2(C)CC[C@@]2(C)[C@@H]3C[C@](C)(C(=O)O)CC[C@]3(C)CC[C@]12C` [CS, celastrol], the “Rescue of CS-JQ1-induced BRD4 degradation by co-treatment” value in assay [5] and in [4] was “reduced CS-JQ1 degradation efficiency” throughout.
On to `CC1=C(O)C(=O)C=C2C1=CC=C1[C@@]2(C)CC[C@@]2(C)[C@@H]3C[C@](C)(C(=O)NCCCOCCOCCOCCCNC(=O)CC4N=C(c5ccc(Cl)cc5)c5c(sc(C)c5C)-n5c(C)nnc54)CC[C@]3(C)CC[C@]12C` (stereo partly drawn) [CS-JQ1, (2R,4aS,6aS,12bR,14aS,14bR)-N-(1-(4-(4-chlorophenyl)-2,3,9-trimethyl-6H-thieno[3,2-f][1,2,4]triazolo[4,3-a][1,4]diazepin-6-yl)-2-oxo-7,10,13-trioxa-3-azahexadecan-16-yl)-10-hydroxy-2,4a,6a,9,12b,14a-hexamethyl-11-oxo-1,2,3,4,4a,5,6,6a,11,12b,13,14,14a,14b-tetradecahydropicene-2-carboxamide], for which the “Affinity for the Keap1 BTB domain (in words)” value in [3] (compared with celastrol) is recorded as “slightly improved affinity”. Moreover, the “Target engagement with BRD4 (in words)” value in [6] was “validated target engagement with BRD4”. Also, the “Induction of BRD4 ubiquitination” value in assay [7] was “induce BRD4 ubiquitination”. Further, the “BRD4 level by TR-FRET after treatment (in words)” value is “dose-dependent and efficient degradation of BRD4” in assay [8]; “dose-dependent and efficient degradation of BRD4” in assay [11]. The “BRD4 degradation kinetics (in words)” value in [9] is given as “slightly slower kinetics”. Further, the “Ternary complex formation between full-length Keap1 and individual BRD4 bromodomains” value in [10] is “could induce ternary complex formation”. Moreover, the “Binding to the Keap1 Kelch domain (in words)” value in assay [12] was “lost the ability to bind”.
As for `NS(=O)(=O)OC[C@@H]1C[C@@H](n2ccc3c(N[C@H]4CCc5ccccc54)ncnc32)C[C@@H]1O` [MLN4924], in [5], the “Rescue of CS-JQ1-induced BRD4 degradation by co-treatment” value is reported as “restored BRD4 levels” and the “Rescue of dBET6-induced BRD4 degradation by co-treatment” value is recorded as “attenuated”. For the same compound, in [4], the “Rescue of CS-JQ1-induced BRD4 degradation by co-treatment” value is recorded as “restored BRD4 levels” and the “Rescue of dBET6-induced BRD4 degradation by co-treatment” value is “attenuated”.
Turning to `NS(=O)(=O)OC[C@H]1C[C@@H](Nc2ccnc3cc(-c4cccc(SC(F)(F)F)c4)nn23)[C@H](O)[C@@H]1O` [MLN7243], in [5], the “Rescue of CS-JQ1-induced BRD4 degradation by co-treatment” value is recorded as “restored BRD4 levels” and the “Rescue of dBET6-induced BRD4 degradation by co-treatment” value is on record as “attenuated”. Besides, in assay [4], the “Rescue of CS-JQ1-induced BRD4 degradation by co-treatment” value is given as “restored BRD4 levels” and the “Rescue of dBET6-induced BRD4 degradation by co-treatment” value is on record as “attenuated”.
Take `Cc1ncsc1-c1ccc(CNC(=O)[C@@H]2C[C@@H](O)CN2C(=O)[C@@H](NC(=O)COCCOCCOCCNC(=O)C[C@@H]2N=C(c3ccc(Cl)cc3)c3c(sc(C)c3C)-n3c(C)nnc32)C(C)(C)C)cc1` [MZ1]: the “BRD4 degradation kinetics (in words)” value in assay [9] is “slightly slower degradation kinetics”.
As for `CC(C)C[C@H](NC(=O)[C@H](Cc1ccccc1)NC(=O)c1cnccn1)B(O)O` [bortezomib], the “Rescue of dBET6-induced BRD4 degradation by co-treatment” value in assay [5] and in assay [4] was “attenuated” in each case.
Regarding `Nc1cccc2c1C(=O)N(C1CCC(=O)NC1=O)C2=O` (stereo not drawn) [pomalidomide], the “Rescue of dBET6-induced BRD4 degradation by co-treatment” value in assay [5] and in assay [4] was “attenuated” in each case.
